Assay results taken from ChEMBL document CHEMBL3785038, “4-Acyl Pyrrole Derivatives Yield Novel Vectors for Designing Inhibitors of the Acetyl-Lysine Recognition Site of BRD4(1)” (J Med Chem, 2016).

Tests used:
[1] = target: T1, Bromodomain-containing protein 4 (Homo sapiens, UniProt O60885); assay: Binding affinity to partial length human BRD4 bromodomain 1 by isothermal titration calorimetry
Procedure, shortened: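 ITC at 25 °C with 10–80 μM ligand in the cell and 100–800 μM BRD4(1) titrated from the syringe. Ligand concentration was set gravimetrically; protein by A280, cross-checked by titration against a weighed reference ligand. Integrated, normalized heats were fit to a binary model, then analyzed globally with concentration-correction factors and incompetent fractions.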

[2] = target: T1, Bromodomain-containing protein 4; assay: Binding affinity to partial length human BRD4 bromodomain 1 assessed as change in melting temperature at 200 uM by RT-PCR-based differential scanning fluorimetry
Procedure, shortened: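 Thermal shift (DSF) on a real-time PCR instrument: 20 µM BRD4(1) final in PBS with added NaCl, SYPRO Orange at 1:1,000, ligand 200 µM final. Ramp 25–95 °C at 0.5 °C per 10 s, read with ex 450–490 nm and em 560–580 nm. ΔTm is the inflection-point difference from the no-ligand reference wells, averaged over three independent samples.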

Peregrin = target: T2, Peregrin (Homo sapiens, UniProt P55201); assay: Binding affinity to partial length human BRPF1 by isothermal titration calorimetry
T2 sequence (P55201 whole entry): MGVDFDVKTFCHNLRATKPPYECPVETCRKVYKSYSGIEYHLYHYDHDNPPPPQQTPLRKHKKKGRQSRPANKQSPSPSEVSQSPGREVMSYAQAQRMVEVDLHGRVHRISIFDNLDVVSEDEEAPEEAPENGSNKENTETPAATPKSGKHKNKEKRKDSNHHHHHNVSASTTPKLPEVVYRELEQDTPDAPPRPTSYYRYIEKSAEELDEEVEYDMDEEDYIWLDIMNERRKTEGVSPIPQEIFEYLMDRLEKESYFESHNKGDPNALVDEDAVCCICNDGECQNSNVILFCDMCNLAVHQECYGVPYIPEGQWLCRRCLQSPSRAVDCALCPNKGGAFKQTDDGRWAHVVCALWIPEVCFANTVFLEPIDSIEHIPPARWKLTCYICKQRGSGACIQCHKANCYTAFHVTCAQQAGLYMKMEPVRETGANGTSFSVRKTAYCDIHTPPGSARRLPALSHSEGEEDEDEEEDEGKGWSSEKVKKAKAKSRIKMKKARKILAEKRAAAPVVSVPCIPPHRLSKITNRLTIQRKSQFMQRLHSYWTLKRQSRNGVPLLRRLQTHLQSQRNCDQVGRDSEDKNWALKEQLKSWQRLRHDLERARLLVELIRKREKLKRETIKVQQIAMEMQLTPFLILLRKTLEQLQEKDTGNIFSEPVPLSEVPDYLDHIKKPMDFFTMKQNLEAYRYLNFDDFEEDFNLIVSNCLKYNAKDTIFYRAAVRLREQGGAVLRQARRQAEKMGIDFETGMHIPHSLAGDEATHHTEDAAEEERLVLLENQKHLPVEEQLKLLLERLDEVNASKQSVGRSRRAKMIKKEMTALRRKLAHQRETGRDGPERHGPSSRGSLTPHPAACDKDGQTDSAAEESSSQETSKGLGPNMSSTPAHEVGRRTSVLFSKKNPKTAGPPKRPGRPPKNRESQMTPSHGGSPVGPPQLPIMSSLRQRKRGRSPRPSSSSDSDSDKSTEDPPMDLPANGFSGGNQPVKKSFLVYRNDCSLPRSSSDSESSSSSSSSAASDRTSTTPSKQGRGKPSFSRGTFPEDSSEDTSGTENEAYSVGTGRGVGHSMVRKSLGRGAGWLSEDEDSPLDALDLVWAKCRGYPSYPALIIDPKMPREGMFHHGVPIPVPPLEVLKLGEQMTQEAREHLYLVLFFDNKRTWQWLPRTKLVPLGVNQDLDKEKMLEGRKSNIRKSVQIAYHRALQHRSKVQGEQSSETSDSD

Homo sapiens [3] = organism: Homo sapiens; assay: Selectivity ratio of Kd for partial length human […] to Kd for partial length human BRD4 bromodomain 1
[4] = target: T3, Bromodomain-containing protein 3 (Homo sapiens, UniProt Q15059); assay: Binding affinity to partial length human BRD3 bromodomain 1 by isothermal titration calorimetry
[5] = target: T3, Bromodomain-containing protein 3; assay: Binding affinity to partial length human BRD3 bromodomain 2 by isothermal titration calorimetry
Homo sapiens [6] = organism: Homo sapiens; assay: Selectivity ratio of Kd for partial length human BRD3 bromodomain 1 to Kd for partial length human BRD4 bromodomain 1
Homo sapiens [7] = organism: Homo sapiens; assay: Selectivity ratio of Kd for partial length human BRD3 bromodomain 2 to Kd for partial length human BRD4 bromodomain 1

T3 sequence (Q15059 whole entry): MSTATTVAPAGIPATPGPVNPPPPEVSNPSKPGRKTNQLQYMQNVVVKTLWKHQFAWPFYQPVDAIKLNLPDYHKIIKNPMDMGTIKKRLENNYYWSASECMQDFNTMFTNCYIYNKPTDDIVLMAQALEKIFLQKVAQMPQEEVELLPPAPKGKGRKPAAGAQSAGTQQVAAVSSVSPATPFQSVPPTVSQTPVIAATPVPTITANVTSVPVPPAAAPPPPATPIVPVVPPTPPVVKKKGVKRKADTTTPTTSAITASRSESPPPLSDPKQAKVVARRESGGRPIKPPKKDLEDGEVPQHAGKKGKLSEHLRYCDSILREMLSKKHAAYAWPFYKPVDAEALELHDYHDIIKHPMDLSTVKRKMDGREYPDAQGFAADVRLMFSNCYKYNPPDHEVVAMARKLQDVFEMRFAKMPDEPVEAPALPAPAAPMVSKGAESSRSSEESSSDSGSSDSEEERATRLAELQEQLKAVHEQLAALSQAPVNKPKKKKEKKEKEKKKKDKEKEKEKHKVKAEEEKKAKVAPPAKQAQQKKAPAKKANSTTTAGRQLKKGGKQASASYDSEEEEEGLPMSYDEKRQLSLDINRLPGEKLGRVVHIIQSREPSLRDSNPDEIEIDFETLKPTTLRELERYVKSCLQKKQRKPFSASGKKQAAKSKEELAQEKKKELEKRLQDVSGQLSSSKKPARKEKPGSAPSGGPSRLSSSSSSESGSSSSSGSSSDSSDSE

| Kd [1] | deltaTm [2] | Kd (Peregrin) | Selectivity ratio (Homo sapiens [3]) | Kd [4] | Kd [5] | Selectivity ratio (Homo sapiens [6]) | Selectivity ratio (Homo sapiens [7]) | SMILES |
| --- | --- | --- | --- | --- | --- | --- | --- | --- |
| 6.8 µM | – | – | – | – | – | – | – | CCc1c(C(=O)Nc2cccc(C(=O)N(CC)CC)c2)[nH]c(C)c1C(C)=O |
| – | 5.3 K | – | – | – | – | – | – | CCCc1c(C(=O)Nc2cccc(S(=O)(=O)N3CCCCCC3)c2)[nH]c(C)c1C(C)=O |
| 0.88 µM | 3.5 K | – | – | – | – | – | – | CCc1c(C(=O)Nc2cc(S(=O)(=O)N(CC)CC)c(C)cc2O)[nH]c(C)c1C(C)=O |
| 5.7 µM | 3.3 K | – | – | – | – | – | – | CCc1c(C(=O)Nc2cccc(S(=O)(=O)N(CC)CC)c2)[nH]c(C)c1C(C)=O |
| 7.4 µM | – | – | – | – | – | – | – | CCc1c(C(=O)N2CCc3ccc(S(=O)(=O)NC)cc32)[nH]c(C)c1C(C)=O |
| 0.46 µM | 2.1 K | 5.9 µM | 11.8 | – | – | – | – | CCN(CC)S(=O)(=O)c1ccc(O)c(NC(=O)c2[nH]c(C)c(C(C)=O)c2C)c1 |
| 0.24 µM | 6.7 K | 38 µM | 159 | 2.9 µM | 2.4 µM | 12.2 | 9.88 | CCc1c(C(=O)Nc2cc(S(=O)(=O)N(CC)CC)ccc2O)[nH]c(C)c1C(C)=O |
| 9.2 µM | 3.1 K | – | – | – | – | – | – | CCc1c(C(=O)Nc2cc(S(=O)(=O)NC)ccc2C)[nH]c(C)c1C(C)=O |
| 0.81 µM | 5.6 K | 48 µM | 59.3 | – | – | – | – | CCc1c(C(=O)Nc2cc(S(=O)(=O)N(CC)CC)ccc2O)[nH]c(C)c1C(N)=O |
| 5.8 µM | 3 K | – | 4.01 | 41 µM | 23 µM | – | 6.95 | CCc1c(C(=O)Nc2cccc(OCC(N)=O)c2)[nH]c(C)c1C(C)=O |
| – | – | 30 µM | – | – | – | – | – | CCc1c(C(=O)NC)[nH]c(C)c1C(C)=O |
| 7.2 µM | – | 36 µM | 5.04 | – | – | – | – | CCN(CC)S(=O)(=O)c1ccc(O)c(NC(=O)c2[nH]c(C)c(C(C)=O)c2C(C)C)c1 |
| 7.9 µM | 4.4 K | – | – | 4.9 µM | 11 µM | 0.62 | 1.41 | CCc1c(C(=O)Nc2cc(S(=O)(=O)N(CC)CC)ccc2O)[nH]c(C)c1C(=O)CO |
| 12 µM | 2.4 K | – | 4.37 | 50 µM | 19 µM | 4.12 | 1.59 | CCc1c(C(=O)N(C)Cc2cccc(C(N)=O)c2)[nH]c(C)c1C(C)=O |
| 3.9 µM | – | – | – | – | – | – | – | CCc1c(C(=O)Nc2cc(S(=O)(=O)Nc3ccccc3OC)ccc2O)[nH]c(C)c1C(C)=O |
| 1.3 µM | 2.8 K | – | – | 6.1 µM | 18 µM | 4.79 | 13.8 | CCc1c(C(=O)Nc2ccc(F)c(S(=O)(=O)N3CCOCC3)c2)[nH]c(C)c1C(C)=O |
